Assay results pooled from the literature.
Each line is one published result; the experiments were not run side by side.
Effect on: enzyme activity
Action: inhibitor
INSR: Insulin receptor (INSR, Homo sapiens, UniProt P06213)
INSR phosphorylated: Insulin receptor, phosphorylated (INSR, Homo sapiens, UniProt P06213)

Cc1[nH]c(/C=C2\C(=O)Nc3ccc(F)cc32)c(C)c1C(=O)N[C@H]1CCN(C(=O)N(C)C)C1  remaining activity (INSR; 1 µM): 87%
Cc1cnc(NC2CCOCC2)nc1-n1cnc(C(=O)NC(CN)c2cc(F)cc(Cl)c2)c1 (stereo not drawn)  remaining activity (INSR; radiometric; 1 µM): 103%
CCCOc1ccc(OC)c(F)c1C(=O)c1ccc(C(=O)N[C@@H]2CNC[C@H]2NC(=O)c2ccc3[nH]ncc3c2)cc1  remaining activity (INSR; 10 µM): 101%
CCN(CC)c1ccc(C2=NNC(=O)CC2C)cc1[N+](=O)[O-] (stereo not drawn)  remaining activity (INSR phosphorylated; 10 µM): 95%
COc1cc(Nc2cnc(C#N)c(O[C@H](C)CN(C)C)n2)ncc1-c1cnn(C)c1  remaining activity (INSR; radiometric; 1 µM): 98%
Cc1sc(C(=O)NC2COC2)cc1-n1cc(NC(=O)Nc2c(F)cccc2Cl)cn1  remaining activity (INSR; 10 µM): 85.5%
CC(C)(C)c1nc2c(s1)c1nc(N)ncc1c1ccc(NS(=O)(=O)c3c(F)cccc3F)c(F)c12  remaining activity (INSR; radiometric; 1 µM): 112%
Oc1cccc(-c2nc(N3CCOCC3)c3oc4ncccc4c3n2)c1  remaining activity (INSR; 10 µM): 80%
Nc1nc(Nc2ccccc2)sc1C(=O)c1c(F)cccc1F  remaining activity (INSR; 10 µM): 88%
Cc1ccc(NC(=O)c2ccc(C)c(C(F)(F)F)c2)cc1C#Cc1nn(C2CCC(O)CC2)c2ncnc(N)c12 (stereo not drawn)  remaining activity (INSR phosphorylated; 10 µM): 89%
CC(C)(C)C(=O)c1sc(NC2CCCCC2)nc1N  remaining activity (INSR; 10 µM): 93%
COc1cc(Cl)c(C(=O)N[C@@H](CN[C@H]2CC[C@@H](N)CC2)Cc2ccc(C#N)cc2)cc1-c1ccc(CN[C@H](C)c2ccc(C)cc2)o1  remaining activity (INSR phosphorylated; 1 µM): 100%
